Laboratory results taken from ChEMBL document CHEMBL1145112, “Pyrazolo[4,3-e]-1,2,4-triazolo[1,5-c]pyrimidine derivatives as adenosine receptor antagonists. Influence of the N5 substituent on the affinity at the human A 3 and A 2B adenosine receptor subtypes: a molecular modeling investigation” (J Med Chem, 2003).

How the values were obtained:
Adenosine receptor A2b [1] = target: T1, Adenosine receptor A2b (Homo sapiens, UniProt P29275); test: Inhibitory activity against NECA stimulated cAMP accumulation in CHO cells expressing human adenosine A2B receptor; assay type: functional, cell-based
T1 sequence (P29275 whole entry): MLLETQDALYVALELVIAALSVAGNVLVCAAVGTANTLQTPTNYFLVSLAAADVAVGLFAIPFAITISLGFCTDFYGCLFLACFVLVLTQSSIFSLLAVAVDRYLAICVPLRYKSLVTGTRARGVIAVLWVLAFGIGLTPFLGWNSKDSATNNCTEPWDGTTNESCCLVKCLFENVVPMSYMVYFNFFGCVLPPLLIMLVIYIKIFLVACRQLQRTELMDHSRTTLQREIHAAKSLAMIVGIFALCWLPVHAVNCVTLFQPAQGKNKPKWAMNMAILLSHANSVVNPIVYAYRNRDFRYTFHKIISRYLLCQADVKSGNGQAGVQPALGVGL
Procedure, shortened: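 Transfected CHO cells (1 × 10^6/assay) in pH 7.4 saline/HEPES/glucose medium with 2 IU/mL adenosine deaminase and Ro 20-1724 (phosphodiesterase inhibitor), preincubated 10 min at 37 °C. Antagonism of 100 nM NECA-stimulated cAMP was measured. Reaction stopped with cold 6% TCA, then ether extraction. cAMP was quantified by competitive binding with [3H]-cAMP and beef adrenal binding protein (150 min, 4 °C), with charcoal separation and scintillation counting.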

[2] = target: Adenosine receptors; A1 & A2b (Homo sapiens) (UniProt P30542+P29275); test: Relative inhibitory activity against adenosine A1 and A2B receptors; assay type: protein assay
[3] = target: Adenosine receptors; A2b & A3 (Homo sapiens) (UniProt P29275+P0DMS8); test: Relative inhibitory activity against adenosine A3 receptors and A2B receptors; assay type: protein assay
Adenosine receptor A2a = Adenosine receptor A2a (Homo sapiens, UniProt P29274); test: Displacement of [3H]ZM-241385 from human adenosine A2A receptors expressed in HEK293 cells; assay type: cell-based
Chain of Adenosine receptor A2a (P29274 whole entry): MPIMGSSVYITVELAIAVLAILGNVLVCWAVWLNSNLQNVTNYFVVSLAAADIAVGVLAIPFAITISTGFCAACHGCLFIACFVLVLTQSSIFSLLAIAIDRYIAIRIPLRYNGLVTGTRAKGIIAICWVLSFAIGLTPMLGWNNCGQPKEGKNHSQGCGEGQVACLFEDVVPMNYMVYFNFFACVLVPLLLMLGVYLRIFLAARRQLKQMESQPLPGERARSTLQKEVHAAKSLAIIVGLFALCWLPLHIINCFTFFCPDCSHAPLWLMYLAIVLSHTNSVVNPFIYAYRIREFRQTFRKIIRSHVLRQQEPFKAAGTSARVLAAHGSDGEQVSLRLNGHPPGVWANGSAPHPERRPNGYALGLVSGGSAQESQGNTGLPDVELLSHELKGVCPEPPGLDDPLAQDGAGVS

Adenosine receptor A3 = target: T2, Adenosine receptor A3 (Homo sapiens, UniProt P0DMS8); test: Displacement of [3H]MRE3008-F20 from human A3 receptors expressed in HEK293 cells; assay type: cell-based
T2 sequence (P0DMS8 whole entry): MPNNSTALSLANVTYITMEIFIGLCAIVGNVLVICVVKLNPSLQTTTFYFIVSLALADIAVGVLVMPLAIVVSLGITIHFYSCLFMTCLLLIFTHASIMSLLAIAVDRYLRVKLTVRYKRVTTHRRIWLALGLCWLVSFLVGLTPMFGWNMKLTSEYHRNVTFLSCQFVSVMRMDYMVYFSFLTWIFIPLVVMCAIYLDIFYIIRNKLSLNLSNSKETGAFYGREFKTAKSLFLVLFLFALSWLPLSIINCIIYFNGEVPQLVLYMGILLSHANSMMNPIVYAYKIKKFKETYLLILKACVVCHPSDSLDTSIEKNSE
Procedure, shortened: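 Duplicate competition tubes: 1 nM [3H]-MRE3008-F20 in 50 mM Tris-HCl, 10 mM MgCl2, pH 7.4, membranes (50 μg protein/assay) and at least six to eight ligand concentrations, incubated 120 min at 4 °C. Nonspecific binding was set with 1 μM unlabeled MRE3008-F20. Bound radioactivity was collected on GF/B filters and counted.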

Adenosine receptor A1 = target: T3, Adenosine receptor A1 (Homo sapiens, UniProt P30542); test: Displacement of [3H]DPCPX from human Adenosine A1 receptor expressed in CHO cells; assay type: cell-based
T3 sequence (P30542 whole entry): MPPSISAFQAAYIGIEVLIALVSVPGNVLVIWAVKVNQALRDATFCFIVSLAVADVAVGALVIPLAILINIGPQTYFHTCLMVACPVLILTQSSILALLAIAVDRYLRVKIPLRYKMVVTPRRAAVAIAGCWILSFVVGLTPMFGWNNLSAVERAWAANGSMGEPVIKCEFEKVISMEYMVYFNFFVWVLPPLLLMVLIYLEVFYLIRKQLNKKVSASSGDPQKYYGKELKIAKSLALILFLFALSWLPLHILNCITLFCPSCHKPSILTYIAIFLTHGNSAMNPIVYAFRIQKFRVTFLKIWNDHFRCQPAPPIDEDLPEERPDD
Procedure, shortened: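 Membranes from the transfected cells in 50 mM Tris-HCl, pH 7.4, incubated 120 min at 25 °C with 1 nM [3H]-DPCPX (50 μg protein/assay) and at least six to eight test concentrations. Nonspecific binding was set with 10 μM CHA. Bound and free ligand were separated by GF/B filtration, then scintillation counted. n = 3–6, mean ± SEM.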

Adenosine receptor A2b [4] = target: T1, Adenosine receptor A2b; test: Displacement of [3H]DPCPX from human adenosine A2B receptor expressed in HEK293 cells; assay type: cell-based
Procedure, shortened: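 Competition run 60 min at 25 °C in 50 mM Tris-HCl, 10 mM MgCl2, 1 mM EDTA, 0.1 mM […], pH 7.4, with 2 IU/mL adenosine deaminase. Assays held 40 nM [3H]-DPCPX, membranes (20 μg protein/assay) and at least six to eight compound concentrations. Nonspecific binding was set with 100 μM NECA. Filtered on GF/B and counted. n = 3–6, mean ± SEM.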

| IC50 (Adenosine receptor A2b [1]) | Ratio [2] | Ratio [3] | Ki (Adenosine receptor A2a) | Ki (Adenosine receptor A3) | Ki (Adenosine receptor A1) | Ki (Adenosine receptor A2b [4]) | SMILES |
| --- | --- | --- | --- | --- | --- | --- | --- |
| 180 nM | 3 | 4 | 55 nM | 120 nM | 90 nM | 30 nM | O=C(Cc1cccc2ccccc12)Nc1nc2nn(CCc3ccccc3)cc2c2nc(-c3ccco3)nn12 |
|  | 0.2 |  |  |  |  |  | Nc1nc2nn(CCc3ccccc3)cc2c2nc(-c3ccco3)nn12 |
| 140 nM | 2 | 1.6 | 45 nM | 40 nM | 50 nM | 25 nM | O=C(COc1ccccc1)Nc1nc2nn(CCCc3ccccc3)cc2c2nc(-c3ccco3)nn12 |
| 150 nM | 2.2 | 2 | 38 nM | 50 nM | 55 nM | 25 nM | CC(C)CCn1cc2c(nc(NC(=O)COc3ccccc3)n3nc(-c4ccco4)nc23)n1 |
|  | 2.67 | 0.0007 |  |  |  |  | Cn1cc2c(nc(NC(=O)Nc3ccccc3)n3nc(-c4ccco4)nc23)n1 |
| 210 nM | 3.4 | 1.3 | 60 nM | 45 nM | 120 nM | 35 nM | O=C(Cc1ccccc1)Nc1nc2nn(CCc3ccccc3)cc2c2nc(-c3ccco3)nn12 |
| 190 nM | 6.4 | 2.6 | 57 nM |  | 200 nM | 31 nM | CC(C)CCn1cc2c(nc(NC(=O)Cc3ccccc3)n3nc(-c4ccco4)nc23)n1 |
| 170 nM | 5.07 | 7.7 | 42 nM | 215 nM | 142 nM | 28 nM | CC(C)CCn1cc2c(nc(NC(=O)Cc3cccc4ccccc34)n3nc(-c4ccco4)nc23)n1 |
|  | 4.2 | 0.05 |  |  |  |  | Cn1cc2c(nc(NC(=O)Cc3ccccc3)n3nc(-c4ccco4)nc23)n1 |
| 250 nM | 1.9 | 3 | 60 nM |  | 75 nM | 40 nM | O=C(Cc1ccccc1)Nc1nc2nn(CCCc3ccccc3)cc2c2nc(-c3ccco3)nn12 |
| 130 nM | 0.9 | 13.6 | 40 nM | 300 nM | 20 nM | 22 nM | O=C(COc1ccccc1)Nc1nc2nn(CCc3ccccc3)cc2c2nc(-c3ccco3)nn12 |

| SMILES | IC50 (Adenosine receptor A2b [1]) | Ratio [2] | Ratio [3] | Ki (Adenosine receptor A2a) | Ki (Adenosine receptor A3) | Ki (Adenosine receptor A1) | Ki (Adenosine receptor A2b [4]) |
| --- | --- | --- | --- | --- | --- | --- | --- |
| O=C(Cc1cccc2ccccc12)Nc1nc2nn(CCCc3ccccc3)cc2c2nc(-c3ccco3)nn12 | 110 nM | 55 | 15 | 800 nM | 300 nM | 1100 nM | 20 nM |
